# Measurements collected from several papers.
# Compare with care: the assays were run in different laboratories.
# Organism: Bacillus subtilis
Structure (SMILES),observed,method,strain,tested at,time,quantity,value
O=C(O)c1cn(C2CC2)c2cc(N3CCNCC3)c(F)cc2c1=O,microbial killing,,,,,MBC,19 µM
CCCCCCCC/C=C\CCCCCCCC(=O)C(F)(F)P(=O)(O)O,microbial growth,,ATCC23857,,,MIC,> 200 µg/mL
CC(C)CCCCCCCCCCCCCCCc1cc(O)cc(O)c1,microbial growth,,,,,IC50,14.5 µM
CCCCCCCCCCCCCCCC(=O)NS(=O)(=O)Oc1ccc(OC)cc1,microbial growth,,ATCC23857,,,MIC,3.12 µg/mL
CCCCCCCCCCCC(=O)OC[C@H]1O[C@@H](n2cc(C)c(=O)[nH]c2=O)C[C@@H]1O,microbial killing,broth dilution,,,,MBC,16 µg/mL
CCC(CCCCCCCCCCc1cc(O)cc(O)c1)C(C)C (stereo not shown),microbial growth,,,,,IC50,3.44 µM
Cc1c(NN=C(C#N)C2=NC(=O)CS2)c(=O)n(-c2ccccc2)n1C,microbial killing,broth dilution,,,,MBC,2 µg/mL
CCCCCCCCCCCCCCCC(=O)CP(=O)(O)O,microbial growth,,ATCC23857,,,MIC,25 µg/mL
CCCCCCCCCCCCCCCc1cc(O)cc(O)c1,microbial growth,,,,,IC50,26.7 µM
CCCCCCCCCCCC(=O)NP(=O)(O)O,microbial growth,,ATCC23857,,,MIC,> 200 µg/mL
CC1(C)S[C@@H]2[C@H](NC(=O)[C@H](N)c3ccccc3)C(=O)N2[C@H]1C(=O)O,microbial growth,well diffusion,ATCC6633,60000 µg/mL,,inhibition zone,31 mm
O=C(CCCCC1CCCCC1)NP(=O)(O)O,microbial growth,,ATCC23857,,,MIC,> 200 µg/mL
CCC1C(=NOCc2cc(-c3ccc(Cl)cc3)no2)CC(c2ccccc2)OC1c1ccccc1 (stereo not shown),microbial growth,broth dilution,MTCC121,,24 h,MIC,12.5 µg/mL
CCCCCCCCCCCC(=O)OC[C@H]1O[C@@H](n2cc(C)c(=O)[nH]c2=O)C[C@@H]1OC(=O)c1ccc(C(C)(C)C)cc1,microbial killing,broth dilution,,,,MBC,16 µg/mL
CC1C(=NOCc2cc(-c3ccc(Cl)cc3)no2)CC(c2ccccc2)OC1c1ccccc1 (stereo not shown),microbial growth,broth dilution,MTCC121,,24 h,MIC,12.5 µg/mL
CC(C)CCCCCCCCCCCCc1cc(O)cc(O)c1,microbial growth,,,,,IC50,54.6 µM
